Results of several laboratories.
Lines come from different studies, so protocols differ.
SCN1A: Sodium channel protein type 1 subunit alpha (SCN1A, Homo sapiens, UniProt P35498)
RIPK2: Receptor-interacting serine/threonine-protein kinase 2 (RIPK2, Homo sapiens, UniProt O43353)
CDK5 with p25: Cyclin-dependent kinase 5, with p25 (CDK5, Homo sapiens, UniProt Q00535)

Compound | target | read-out | action | method | concentration | measurement | result
CCCN1C[C@H](CSC)C[C@@H]2c3cccc4[nH]cc(c34)C[C@H]21 | SCN1A | ion current | inhibitor | patch clamp | 30 µM | inhibition | 89.1%
CNc1ncc2c(/C=C/C(=O)N3CCC(OC)CC3)nn(Cc3cccc(C(F)(F)F)c3)c2n1 | RIPK2 | enzyme activity | inhibitor | radiometric | 1 µM | remaining activity | 87%
C[C@@H]1CC2=C(CN1Cc1cccc(C#N)c1)C(=O)N(Cc1ccc(Br)cc1)C1=NCCN12 | ATP-dependent Clp protease proteolytic subunit, mitochondrial (CLPP, Homo sapiens, UniProt Q16740) | thermal stability |  | DSF | 670 µM | ΔTm | 17.7 °C
C=CC(=O)N1CCC(COCC(=O)N2CCN(c3nc(-c4cnc(N)nc4C(F)F)nc(N4CCOC[C@@H]4C)n3)CC2)CC1 | RIPK2 | binding |  | competition with immobilised ligand | 1 µM | remaining binding | 95%
C[C@H]1O[C@H](O[C@H]2[C@H](O)[C@@H](O)[C@@H](O[C@H]3[C@H](O)[C@@H](O)C(O)O[C@@H]3CO)O[C@@H]2CO)[C@H](O)[C@@H](O)[C@@H]1N[C@H]1C=C(CO)[C@@H](O)[C@H](O)[C@H]1O (stereo partly shown) | Alpha-glucosidase MAL12 (MAL12, Saccharomyces cerevisiae S288c, UniProt P53341) | enzyme activity | inhibitor | absorbance | 1000 µg/mL | inhibition | 80.6%
CC(=O)c1c(C)c2cnc(Nc3ccc(N4CCNCC4)cn3)nc2n(C2CCCC2)c1=O | CDK5 with p25 | enzyme activity | inhibitor | ADP detection | 1 µM | activity vs control | 97%
CC(C)NCC(O)COc1cccc2ccccc12 (stereo not shown) | SCN1A | ion current | inhibitor | patch clamp | 3 µM | inhibition | 2.62%
Cc1cc([C@@H](C)Nc2ccccc2C(=O)O)c2nc(N3CCC(F)(F)CC3)c(C#N)c(=O)n2c1 | Focal adhesion kinase 1 (PTK2, Homo sapiens, UniProt Q05397) | binding |  | competition with immobilised ligand | 10 µM | remaining binding | 100%
Cc1nnc(SCC2=C(C(=O)O)N3C(=O)[C@@H](NC(=O)Cn4cnnn4)[C@H]3SC2)s1 | SCN1A | ion current | inhibitor | patch clamp | 30 µM | inhibition | 7.45%
COc1cc(-c2cncc3c2CN(C)Cc2cc(N4CCNCC4)ccc2-3)cc(OC)c1OC | CDK5 with p25 | enzyme activity | inhibitor |  | 1 µM | remaining activity | 109%
